Source: PubChem BioAssay (The Scripps Research Institute Molecular Screening Center)
A selection: hits, their analogues and other compounds. The true share with any hit is near 1.9%.
DAGLB inh: diacylglycerol lipase beta (human) inhibition; HEK293T DAGLB membrane lysate, EnzChek fluorogenic substrate; actives 0.059% (n = 340,000); AID 504411; inhibition, % at 5.17 µM; in the data active = inhibition above about 34%
Target sequence (Q8NCG7 whole entry, looked up): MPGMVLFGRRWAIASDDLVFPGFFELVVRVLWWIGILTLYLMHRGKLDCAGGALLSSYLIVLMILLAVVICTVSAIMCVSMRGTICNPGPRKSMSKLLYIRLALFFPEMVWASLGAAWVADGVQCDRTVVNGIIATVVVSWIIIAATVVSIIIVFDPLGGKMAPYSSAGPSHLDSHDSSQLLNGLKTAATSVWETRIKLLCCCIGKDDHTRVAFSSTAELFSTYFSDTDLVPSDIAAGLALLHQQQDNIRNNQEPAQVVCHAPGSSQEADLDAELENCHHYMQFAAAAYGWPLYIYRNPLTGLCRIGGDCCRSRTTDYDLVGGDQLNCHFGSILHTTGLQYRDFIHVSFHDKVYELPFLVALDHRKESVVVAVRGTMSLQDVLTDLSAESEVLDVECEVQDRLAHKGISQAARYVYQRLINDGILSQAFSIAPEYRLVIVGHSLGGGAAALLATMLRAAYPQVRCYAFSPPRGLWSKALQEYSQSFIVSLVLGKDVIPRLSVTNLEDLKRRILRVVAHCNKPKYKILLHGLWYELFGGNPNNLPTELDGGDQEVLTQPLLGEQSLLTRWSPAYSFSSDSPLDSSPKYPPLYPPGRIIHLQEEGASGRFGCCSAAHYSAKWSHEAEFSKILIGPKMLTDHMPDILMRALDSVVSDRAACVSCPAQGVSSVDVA
PLCg1 inh: inhibitors of human phospholipase C gamma1 | inhibition, % at 12.2 µM | AID 720700 | purified PLC-gamma1, fluorogenic substrate, fluorescence | actives 0.84% (n = 370,000) | P19174; in the data active = inhibition above about 9.5%
TbMetRS inhib: Trypanosoma brucei MetRS inhibition; actives 0.4% (n = 360,000); purified T. brucei MetRS, ATP depletion, Kinase-Glo luminescence; inhibition, % at 11.9 µM;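 active = inhibition above a per-plate cutoff of the control wells' mean inhibition plus 3 SD, cut at about 5.5% in these data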
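Measured by: Kinase-Glo luciferase luminescence reporting remaining unconsumed ATP. Material: purified T. brucei MetRS enzyme. Doses: 11.9 µM compound single dose, 0.9% DMSO. Medium: HEPES buffer containing pyrophosphatase, BSA, spermine, DTT. Times: 15 min preincubation, 2 h reaction, all 25 °C. Reagent: methionine, ATP and bulk E. coli tRNA.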
HGIII-sPLA2 inh: Blocks human group III sPLA2 activity; Q9NZ20; inhibition, % at 12.2 µM; actives 0.56% (n = 370,000); QFRET BODIPY PC-A2 liposome hydrolysis, fluorescence;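 active = inhibition above mean plus 3 SD of compounds lying within the high and low control bounds, cut at about 19% in these data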
PLCb3 inh: blocks human PLC-beta3 enzyme activity | Q01970 | Purified PLC-beta3, fluorogenic substrate, fluorescence | inhibition, % at 12.2 µM | actives 0.18% (n = 370,000); in the data active = inhibition above about 11%
TbMetRS confirm: confirmation of Trypanosoma brucei MetRS inhibitors. shares compounds with TbMetRS inhib. T. brucei MetRS enzyme, luminescence (ATP depletion). inhibition, % at 11.9 µM. actives 93% (n = 1,400). AID 624412; in the data active = inhibition above about 7%
Jurkat cytotox: kills Jurkat cells in T. brucei MetRS counterscreen; shares compounds with TbMetRS inhib; Jurkat cells viability, ATP luminescence; inhibition, % at 8.3 µM; actives 12% (n = 1,400); AID 624413; in the data active = inhibition above about 15%
TbMetRS FP orth: T. brucei MetRS inhibition, orthogonal assay; purified T. brucei MetRS, fluorescence polarization; actives 44% (n = 1,400); inhibition, % at 11.9 µM; shares compounds with TbMetRS inhib; in the data active = inhibition above about 17%
Of the large screens only hits and unclear results are named; the others gave an inactive call (follow-up assays come after a bar, where shown).

CCO[C@H]1OC(C(=O)NCc2nc3ccccc3[nH]2)=C[C@@H](c2ccccc2)[C@@H]1CCCO	none
CCO[C@@H]1OC(C(=O)NCc2nc3ccccc3[nH]2)=C[C@H](c2csc3ccccc23)[C@H]1CCCO	TbMetRS inhib 86 | TbMetRS confirm 93 | Jurkat cytotox inactive | TbMetRS FP orth 97
Cc1ccc(Cn2nnnc2CN2CCC(c3nc4ccc(Cl)cc4[nH]3)CC2)cc1	TbMetRS inhib 21 | TbMetRS confirm 36 | Jurkat cytotox 43 | TbMetRS FP orth inactive
COc1ccc(CC(=O)N2CCN(C(=O)c3ccc4nc(C)n(C5CCCC5)c4c3)CC2)cc1	none (no result: DAGLB inh, TbMetRS inhib)
C=CCNC(=S)NNC(=O)c1cccc(Br)c1	none
N#Cc1cccc(-c2ccccc2C(=O)NC2CCCCN(Cc3ccc(Cl)cc3)C2=O)c1 (stereo not given)	none (no result: DAGLB inh, TbMetRS inhib)
CCCCN(C)Cc1c(C)[nH]c2ccc(C)cc2c1=O	TbMetRS inhib 10.5 | TbMetRS confirm 21.1 | Jurkat cytotox inactive | TbMetRS FP orth inactive
Cn1nnc(NCc2cc(Br)ccc2OCc2ccccc2F)n1	TbMetRS inhib 20 | TbMetRS confirm 24 | Jurkat cytotox inactive | TbMetRS FP orth inactive
COC1=C[C@H](C(=O)NCc2ccccn2)[C@H](C)[C@@H](c2ccccc2)CC1=O	none (no result: DAGLB inh, TbMetRS inhib)
Cc1ccc2[nH]c(=O)c(CN(CCN3CCOCC3)C(=O)Nc3ccc(F)cc3)cc2c1	TbMetRS inhib 5.9 | TbMetRS confirm 9.1 | Jurkat cytotox inactive | TbMetRS FP orth inactive
O=C(Nc1ccc(F)c(Cl)c1)C1CC(=O)n2c(nc3ccccc32)N1 (stereo not given)	TbMetRS inhib 74 | TbMetRS confirm 90 | Jurkat cytotox inactive | TbMetRS FP orth 76
O=C(C/C=N\OCc1ccc([N+](=O)[O-])cc1)Nc1ccc(Cl)cc1	TbMetRS inhib 74 | TbMetRS confirm 101 | Jurkat cytotox inactive | TbMetRS FP orth 80
Cc1cc(O)cc(=O)n1-c1cccc([N+](=O)[O-])c1	none (no result: DAGLB inh, TbMetRS inhib)
O=C(Nc1ccc(Cl)c(Cl)c1)Nc1cc(S(=O)(=O)N2CCOCC2)ccc1N1CCCC1	TbMetRS inhib 8.0 | TbMetRS confirm 15.8 | Jurkat cytotox inactive | TbMetRS FP orth inactive
CCN(CC)c1ccc(/C=N/NC(=O)Cc2nnc(NC(=O)Nc3ccccc3)s2)cc1	TbMetRS inhib 8.4 | TbMetRS confirm 9.2 | Jurkat cytotox inactive | TbMetRS FP orth inactive
O=C(CN1CCN(S(=O)(=O)N2CCOCC2)CC1)Nc1ccc(Cl)c(Cl)c1	TbMetRS inhib 12.0 | TbMetRS confirm 33.0 | Jurkat cytotox inactive | TbMetRS FP orth inactive
C[C@H](O)[C@@H]1C(=O)N2CCc3c([nH]c4ccccc34)[C@@H]2C[C@@H]1N(C)S(=O)(=O)c1ccccc1	TbMetRS inhib 27 | TbMetRS confirm 23 | Jurkat cytotox inactive | TbMetRS FP orth inactive
O=C(Nc1ccccc1)Nc1ccc(S(=O)(=O)N2CCCCC2)cc1	TbMetRS inhib 7.8 | TbMetRS confirm 15 | Jurkat cytotox inactive | TbMetRS FP orth 23
NCCCC(C(=O)O)N(C(=O)OCc1ccccc1)C(=O)OCc1ccccc1 (stereo not given)	none (no result: DAGLB inh, TbMetRS inhib)
Cc1scc(-c2n[nH]c(=S)n2Cc2ccccc2)c1C	none
Cc1ccc(CC2CC(=O)N(c3ccc(C)cc3)C2=O)cc1 (stereo not given)	none
Nc1nnc(COc2ccc(Br)cc2Br)s1	TbMetRS inhib 21 | TbMetRS confirm 42 | Jurkat cytotox inactive | TbMetRS FP orth 20
Cc1cc(=O)n2c(n1)NC(=NCc1ccccc1)NC2c1ccccc1 (stereo not given)	TbMetRS inhib 8.5 (no result: DAGLB inh) | TbMetRS confirm 18 | Jurkat cytotox inactive | TbMetRS FP orth inactive
COc1ccc(NC(=O)CN2CCCCC2)cc1S(=O)(=O)N1CCCCC1	none
O=C(CN1CCN(Cc2ccc(Cl)cc2)CC1)N/N=C/c1c[nH]c2ccccc12	TbMetRS inhib 8.4 | TbMetRS confirm 30.8 | Jurkat cytotox inactive | TbMetRS FP orth inactive
COc1ccc(-c2coc3c(C(=O)Nc4cccc(C(C)=O)c4)cccc23)c(C)c1	TbMetRS inhib 7.6 (no result: DAGLB inh) | TbMetRS confirm inactive | Jurkat cytotox inactive | TbMetRS FP orth 21.5
COc1ccc(NN=Nc2ccc([N+](=O)[O-])cc2)cc1	none
NC(Cc1ccc(C(F)(F)F)cc1)c1csc(NC(=O)Nc2ccccc2)n1 (stereo not given)	TbMetRS inhib 76.9 (no result: DAGLB inh) | TbMetRS confirm 96.2 | Jurkat cytotox inactive | TbMetRS FP orth 90.5
C=CCN1C(=O)[C@@H](CC(=O)NCc2ccccc2)[C@]2(C(=O)OC)CCCCC=C12	none (no result: DAGLB inh, TbMetRS inhib)
O=C(COc1ccc(S(=O)(=O)N2CCOCC2)cc1)Nc1ccc(Br)cc1	TbMetRS inhib 18 | TbMetRS confirm 50 | Jurkat cytotox 17 | TbMetRS FP orth 33
OC1(c2cccc(C(F)(F)F)c2)CCN(c2ncnc3c2[nH]c2ccccc23)CC1	TbMetRS inhib 6.1 | TbMetRS confirm 14 | Jurkat cytotox 16 | TbMetRS FP orth inactive
O=Cc1cc([N+](=O)[O-])ccc1N1CCN(Cc2ccc3c(c2)OCO3)CC1	TbMetRS inhib 8.1 | TbMetRS confirm 18 | Jurkat cytotox inactive | TbMetRS FP orth inactive
O=C(CSc1ncc(-c2ccccc2)[nH]1)Nc1cccc(O)c1	TbMetRS inhib 5.6 | TbMetRS confirm 13.4 | Jurkat cytotox inactive | TbMetRS FP orth inactive
Cc1ccc2nc(SC(C)C(=O)NC3CCCC3)[nH]c2c1 (stereo not given)	none
CCOC(=O)[C@]12CCCCC/C=C\1N(CCc1ccc(Cl)cc1)C(=O)[C@H]2CC(=O)NCc1cccs1	none (no result: DAGLB inh, TbMetRS inhib)
Clc1ccc2nc(C3CCN(Cc4nnnn4C4CCCCC4)CC3)[nH]c2c1	TbMetRS inhib 69 | TbMetRS confirm 81 | Jurkat cytotox inactive | TbMetRS FP orth 56
O=C(CCCCC(=O)Nc1ccc(F)cc1)Nc1ccc(F)cc1	none
CN(C)C(=O)C[n+]1ccc(C(N)=O)cc1	none
O=C(Nc1ccc(F)cc1)C1CC(=O)n2c(nc3ccccc32)N1 (stereo not given)	TbMetRS inhib 18 | TbMetRS confirm 34 | Jurkat cytotox inactive | TbMetRS FP orth inactive
CCCCc1c(-c2ccccc2OC)ncn1CCc1cccc(Cl)c1	TbMetRS inhib 5.8 (no result: DAGLB inh) | TbMetRS confirm 16 | Jurkat cytotox 36 | TbMetRS FP orth inactive
O=C(CCC(=O)Nc1ccccc1Cl)N/N=C/c1c[nH]c2ccccc12	TbMetRS inhib 8.0 | TbMetRS confirm 15.6 | Jurkat cytotox inactive | TbMetRS FP orth inactive
CC(C)CNc1cccc2c1S(=O)(=O)N(Cc1cccc(F)c1)[C@@H](C)[C@H](c1ccccc1)O2	none (no result: DAGLB inh, TbMetRS inhib)
